pIC50: −log10 of the molar value. Calls of active or inactive are those of the source. The rule behind the calls is not given here.
Legend:
L1210 [1] = assay: Cytotoxicity against mouse L1210 cells after 48 hrs by coulter counter method; assay type: functional, cell-based; settings: L1210, 48 h
Summary of the method: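 L1210 cells in RPMI 1640 with 2 mM L-glutamine, penicillin, streptomycin and 20% heat-inactivated horse serum at 37 °C, 5% CO2. Drugs added in DMSO (0.5% final) to exponentially growing cells seeded at 0.8 × 10^5 cells/mL. Cells counted in triplicate after 48 h by Coulter counter. IC50 taken from probit regression of percent growth inhibition against log dose.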

L1210 [2] = assay: Cell cycle arrest in mouse L1210 cells assessed accumulation of cells at G1 phase at 100 uM after 21 hrs by propidium iodide staining-based flow cytometric analysis; assay type: functional
Summary of the method: (§1)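 L1210 leukemia cells in RPMI 1640 with 2 mM L-glutamine, penicillin, streptomycin and 20% heat-inactivated horse serum, exposed to several drug concentrations for 21 h at 37 °C, 5% CO2. Cells fixed in 70% ethanol, washed, then stained 30 min at room temperature in PBS containing RNAse and propidium iodide. Flow cytometry; result given as percentage of cells in each cell-cycle phase.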

L1210 [3] = assay: Cell cycle arrest in mouse L1210 cells assessed accumulation of cells at G2/M phase at 50 uM after 21 hrs by propidium iodide staining-based flow cytometric analysis; assay type: functional; summary of the method: as §1
L1210 [4] = assay: Cell cycle arrest in mouse L1210 cells assessed accumulation of cells at G1 phase at 25 uM after 21 hrs by propidium iodide staining-based flow cytometric analysis; assay type: functional; summary of the method: as §1
[5] = biological target: GTPase KRas (Homo sapiens) (UniProt P01116); assay: Inhibition of KRas in human HCT cells at 0.2 uM relative to control; assay type: cell-based
GTPase KRas (Homo sapiens), sequence (P01116 whole entry, looked up): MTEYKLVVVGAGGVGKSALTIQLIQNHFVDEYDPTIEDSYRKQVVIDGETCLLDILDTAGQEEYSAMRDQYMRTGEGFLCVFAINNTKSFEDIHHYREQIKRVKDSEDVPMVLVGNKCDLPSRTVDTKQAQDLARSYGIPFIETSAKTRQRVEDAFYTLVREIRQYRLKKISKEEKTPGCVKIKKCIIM

[6] = biological target: GTPase KRas (Homo sapiens) (UniProt P01116); assay: Inhibition of KRas in human HCT cells at 2 uM relative to control; assay type: cell-based
[7] = biological target: GTPase KRas (Homo sapiens) (UniProt P01116); assay: Inhibition of KRas in human HCT cells at 20 uM relative to control; assay type: cell-based
[8] = biological target: GTPase KRas (Homo sapiens) (UniProt P01116); assay: Inhibition of KRas in human RKO cells at 0.2 uM relative to control; assay type: cell-based
[9] = biological target: GTPase KRas (Homo sapiens) (UniProt P01116); assay: Inhibition of KRas in human RKO cells at 2 uM relative to control; assay type: cell-based
[10] = biological target: GTPase KRas (Homo sapiens) (UniProt P01116); assay: Inhibition of KRas in human RKO cells at 20 uM relative to control; assay type: cell-based
[11] = biological target: GTPase KRas (Homo sapiens) (UniProt P01116); assay: Inhibition of KRas in human Colon 320 cells at 0.2 uM relative to control; assay type: cell-based
[12] = biological target: GTPase KRas (Homo sapiens) (UniProt P01116); assay: Inhibition of KRas in human Colon 320 cells at 2 uM relative to control; assay type: cell-based
[13] = biological target: GTPase KRas (Homo sapiens) (UniProt P01116); assay: Inhibition of KRas in human Colon 320 cells at 20 uM relative to control; assay type: cell-based
[14] = biological target: GTPase KRas (Homo sapiens) (UniProt P01116); assay: Inhibition of KRas in human SNU-C1 cells at 0.2 uM relative to control; assay type: cell-based
[15] = biological target: GTPase KRas (Homo sapiens) (UniProt P01116); assay: Inhibition of KRas in human SNU-C1 cells at 2 uM relative to control; assay type: cell-based
[16] = biological target: GTPase KRas (Homo sapiens) (UniProt P01116); assay: Inhibition of KRas in human SNU-C1 cells at 20 uM relative to control; assay type: cell-based
L1210 [17] = assay: Cell cycle arrest in mouse L1210 cells assessed accumulation of cells at G2/M phase at 100 uM after 21 hrs by propidium iodide staining-based flow cytometric analysis; assay type: functional; summary of the method: as §1
L1210 [18] = assay: Cell cycle arrest in mouse L1210 cells assessed accumulation of cells at 8N phase at 5 uM after 21 hrs by propidium iodide staining-based flow cytometric analysis relative to control; assay type: functional; summary of the method: as §1
L1210 [19] = assay: Cell cycle arrest in mouse L1210 cells assessed accumulation of cells at 8N phase at 10 uM after 21 hrs by propidium iodide staining-based flow cytometric analysis relative to control; assay type: functional; summary of the method: as §1

COc1cc2c(cc1OC)C(c1cc(OC)c(OC)c(OC)c1)N(CCO)CC2 (stereo not drawn)
pIC50 (L1210 [1]): 4.63

O=C(O)CCCCCN1CCc2cc3c(cc2C1c1ccncc1)OCCO3 (stereo not drawn)
pIC50 (L1210 [1]): < 5.00

CCOC(=O)CCCCCN1CCc2cc3c(cc2C1c1cc(OC)c(OC)c(OC)c1)OCCO3 (stereo not drawn)
pIC50 (L1210 [1]): < 5.00

COc1cc(C2NCCc3cc4c(cc32)OCCO4)cc(OC)c1OC (stereo not drawn)
pIC50 (L1210 [1]): 4.68 | Activity (L1210 [2]): Active

COc1cc2c(c3c1c(=O)c1ccccc1n3C)C=CC(C)(C)O2 [ACRONINE]
pIC50 (L1210 [1]): 4.68 | Activity (L1210 [3]): Active

COc1cc(C2c3cc4c(cc3CCN2CCN)OCCO4)cc(OC)c1OC (stereo not drawn)
Activity (L1210 [4]): Active | pIC50 (L1210 [1]): 5.70 | inhibition [5]: 0% | inhibition [6]: 16.2% | inhibition [7]: 56.9% | inhibition [8]: 0% | inhibition [9]: 10.1% | inhibition [10]: 92.7% | inhibition [11]: 0% | inhibition [12]: 20.1% | inhibition [13]: 85.3% | inhibition [14]: 12.2% | inhibition [15]: 2.4% | inhibition [16]: 57.1%

COc1cc(C2c3cc4c(cc3CCN2c2ccc([N+](=O)[O-])cc2)OCCO4)cc(OC)c1OC (stereo not drawn)
Activity (L1210 [4]): Active | pIC50 (L1210 [1]): 5.34 | inhibition [5]: 0% | inhibition [6]: 19.3% | inhibition [7]: 55.9% | inhibition [8]: 17.9% | inhibition [9]: 32.9% | inhibition [10]: 70.5% | inhibition [11]: 0% | inhibition [12]: 4% | inhibition [13]: 92.5% | inhibition [14]: 17.7% | inhibition [15]: 35% | inhibition [16]: 42.7%

COc1cc(C2c3cc4c(cc3CCN2CCCCCC(=O)O)OCCO4)cc(OC)c1OC (stereo not drawn)
pIC50 (L1210 [1]): 5.03

CCOC(=O)N1CCc2cc3c(cc2C1c1cc(OC)c(OC)c(OC)c1)OCCO3 (stereo not drawn)
pIC50 (L1210 [1]): < 5.00

COc1cc(-c2nccc3cc4c(cc23)OCCO4)cc(OC)c1OC
pIC50 (L1210 [1]): 4.60 | Activity (L1210 [17]): Active

CCOC(CCN1CCc2cc3c(cc2C1c1cc(OC)c(OC)c(OC)c1)OCCO3)OCC (stereo not drawn)
pIC50 (L1210 [1]): < 5.00

COc1cc(C2c3cc4c(cc3CCN2CCN(C)C)OCCO4)cc(OC)c1OC (stereo not drawn)
Activity (L1210 [4]): Active | pIC50 (L1210 [1]): 5.43

COC(=O)CCCCCN1CCc2cc3c(cc2C1c1ccncc1)OCCO3 (stereo not drawn)
pIC50 (L1210 [1]): < 5.00

CCOC(=O)N1CCc2cc3c(cc2C1c1ccncc1)OCCO3 (stereo not drawn)
pIC50 (L1210 [1]): < 5.00

COc1cc(C2c3cc4c(cc3CCN2CC#N)OCCO4)cc(OC)c1OC (stereo not drawn)
pIC50 (L1210 [1]): 5.38 | inhibition [5]: 12.1% | inhibition [6]: 17% | inhibition [7]: 49.1% | inhibition [8]: 0% | inhibition [9]: 16.3% | inhibition [10]: 79.2% | inhibition [11]: 0% | inhibition [12]: 8.2% | inhibition [13]: 74.7% | inhibition [14]: 10% | inhibition [15]: 6% | inhibition [16]: 59.8% | Activity (L1210 [2]): Active

CCN(CC)CCN1CCc2cc3c(cc2C1c1cc(OC)c(OC)c(OC)c1)OCCO3 (stereo not drawn)
pIC50 (L1210 [1]): 5.39

COc1cc(C2c3cc4c(cc3CCN2CCO)OCCO4)cc(OC)c1OC (stereo not drawn)
pIC50 (L1210 [1]): 5.59 | inhibition [5]: 18% | inhibition [6]: 12.1% | inhibition [7]: 46.5% | inhibition [8]: 0% | inhibition [9]: 6.3% | inhibition [10]: 76.7% | inhibition [11]: 12.2% | inhibition [12]: 0% | inhibition [13]: 78.2% | inhibition [14]: 12.3% | inhibition [15]: 11.5% | inhibition [16]: 19.7% | Activity (L1210 [18]): 70%

COc1cc(C2c3cc4c(cc3CCN2c2ccc(C#N)cc2)OCCO4)cc(OC)c1OC (stereo not drawn)
pIC50 (L1210 [1]): 5.44 | inhibition [5]: 35.9% | inhibition [6]: 16% | inhibition [7]: 45.2% | inhibition [8]: 95.8% | inhibition [9]: 7.7% | inhibition [10]: 66.5% | inhibition [11]: 0% | inhibition [12]: 22.5% | inhibition [13]: 89.9% | inhibition [14]: 6.6% | inhibition [15]: 32.5% | inhibition [16]: 43.5% | Activity (L1210 [19]): 70%

COc1cc2c(cc1OC)C(c1cc(OC)c(OC)c(OC)c1)N(CC(O)CO)CC2 (stereo not drawn)
pIC50 (L1210 [1]): 4.82
